Series [1] is described as follows: Inhibition of cell growth of human pancreatic cancer cells measured after 72 hrs by CCK8 assay. The series is classed as functional. The essentials:
(§1)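 CCK-8 viability in human pancreatic cancer lines. Compounds were added over 100–0.05 μM 24 h after seeding, alongside a 0.5% DMSO vehicle. After 72 h, CCK-8 was incubated for 1 h at 37 °C. A450 minus A650 was expressed as % of vehicle. IC50 was taken from the dose-response curve. Seeding was 3×10^3/well for MiaPaCa2 and 7×10^3/well for BxPC3 and CFPAC-1. n = 3.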

The test system of series [2] is BXPC-3. As to the kind of experiment: Inhibition of cell growth of human BXPC-3 cells measured after 72 hrs by CCK8 assay. The series is classed as functional. The essentials: as §1
Series [3] has as its system ASPC1. As to the kind of experiment: Inhibition of cell growth of human ASPC1 cells measured after 72 hrs by CCK8 assay. The class given is functional.
Series [4] concerns Capan-2. The series is described as follows: Inhibition of cell growth of human Capan-2 cells measured after 72 hrs by CCK8 assay. The class given is functional.
Series [5] relates to PANC-1. As to the kind of experiment: Inhibition of cell growth of human PANC-1 cells measured after 72 hrs by CCK8 assay. The series is classed as functional.
The test system of series [6] is HPAC. The series is described as follows: Inhibition of cell growth of human HPAC cells measured after 72 hrs by CCK8 assay. The series is classed as functional.
In series [7] the test system is MIA PaCa-2. As to the kind of experiment: Inhibition of cell growth of human MIA PaCa-2 cells measured after 72 hrs by CCK8 assay. The class given is functional. The essentials:
as §1

Series [8] deals with HT-29. As to the kind of experiment: Inhibition of cell growth of human HT-29 cells measured after 72 hrs by MTT assay. The series is classed as functional. The essentials: (§2)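 MTT read-out. Cancer lines were grown in DMEM with 10% FBS, glutamine and antibiotics. MCF10A was grown in DMEM:F12 with 5% horse serum, EGF, hydrocortisone, cholera toxin and insulin. Cells were plated in duplicate at 2500–4000/well, and drug was added 24 h later. After 72 h, absorbance was read at 540 nm. Single-point lines used 25 μM. GI50 is 50% growth inhibition versus untreated control. n = 3.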

Series [9] relates to MCF7. As to the kind of experiment: Inhibition of cell growth of human MCF7 cells measured after 72 hrs by MTT assay. The series is classed as functional. The method, boiled down: as §2
In series [10] the test system is A2780. As to the kind of experiment: Inhibition of cell growth of human A2780 cells measured after 72 hrs by MTT assay. The series is classed as functional. The essentials: as §2
In series [11] the test system is BE(2)-C. As to the kind of experiment: Inhibition of cell growth of human BE2C cells measured after 72 hrs by MTT assay. The series is classed as functional. The method, boiled down: as §2
In series [12] the test system is MIA PaCa-2. The series is described as follows: Inhibition of cell growth of human MIA PaCa-2 cells measured after 72 hrs by MTT assay. The series is classed as functional. The method, boiled down: as §2
A short description of series [13]: Inhibition of cell growth of human MCF-10A cells measured after 72 hrs by MTT assay. The class given is toxicity, cell-based. The essentials:
as §2

In series [14] the test system is BXPC-3. As to the kind of experiment: Inhibition of cell growth of human BXPC-3 cells measured after 72 hrs by MTT assay. The series is classed as functional. The method, boiled down:
as §2

Series [15] concerns ASPC1. As to the kind of experiment: Inhibition of cell growth of human ASPC1 cells measured after 72 hrs by MTT assay. The class given is functional. The method, boiled down:
as §2

The test system of series [16] is Capan-2. The series is described as follows: Inhibition of cell growth of human Capan-2 cells measured after 72 hrs by MTT assay. The series is classed as functional. The method, boiled down:
as §2

Series [17] has as its system PANC-1. As to the kind of experiment: Inhibition of cell growth of human PANC-1 cells measured after 72 hrs by MTT assay. The class given is functional. The essentials:
as §2

In series [18] the test system is HPAC. The series is described as follows: Inhibition of cell growth of human HPAC cells measured after 72 hrs by MTT assay. The series is classed as functional. The method, boiled down: as §2
For series [19], the system named is HT-29. The series is described as follows: Inhibition of cell growth of human HT-29 cells at 25 uM measured after 72 hrs by MTT assay relative to control. The class given is functional. The essentials:
as §2

In series [20] the test system is MCF7. The series is described as follows: Inhibition of cell growth of human MCF7 cells at 25 uM measured after 72 hrs by MTT assay relative to control. The class given is functional. The essentials:
as §2

Series [21] deals with A2780. As to the kind of experiment: Inhibition of cell growth of human A2780 cells at 25 uM measured after 72 hrs by MTT assay relative to control. The series is classed as functional. The method, boiled down: as §2
The test system of series [22] is BE(2)-C. As to the kind of experiment: Inhibition of cell growth of human BE2C cells at 25 uM measured after 72 hrs by MTT assay relative to control. The class given is functional. The method, boiled down: as §2
The subject of series [23] is MIA PaCa-2. The series is described as follows: Inhibition of cell growth of human MIA PaCa-2 cells at 25 uM measured after 72 hrs by MTT assay relative to control. The class given is functional. The method, boiled down:
as §2

The subject of series [24] is BXPC-3. As to the kind of experiment: Inhibition of cell growth of human BXPC-3 cells at 25 uM measured after 72 hrs by MTT assay relative to control. The class given is functional. The method, boiled down:
as §2

Series [25] concerns ASPC1. The series is described as follows: Inhibition of cell growth of human ASPC1 cells at 25 uM measured after 72 hrs by MTT assay relative to control. The class given is functional. The essentials: as §2
In series [26] the test system is Capan-2. As to the kind of experiment: Inhibition of cell growth of human Capan-2 cells at 25 uM measured after 72 hrs by MTT assay relative to control. The series is classed as functional. The essentials: as §2
For series [27], the system named is PANC-1. As to the kind of experiment: Inhibition of cell growth of human PANC-1 cells at 25 uM measured after 72 hrs by MTT assay relative to control. The class given is functional. The method, boiled down:
as §2

For series [28], the system named is HPAC. As to the kind of experiment: Inhibition of cell growth of human HPAC cells at 25 uM measured after 72 hrs by MTT assay relative to control. The series is classed as functional. The method, boiled down: as §2
A short description of series [29]: Inhibition of cell growth of human MCF-10A cells at 25 uM measured after 72 hrs by MTT assay relative to control. The series is classed as toxicity, cell-based. The essentials:
as §2

In series [1], `CC(C)(C)c1ccc(-c2cn(CCCNCCNS(=O)(=O)c3cc(C(F)(F)F)cc(C(F)(F)F)c3)nn2)cc1` registered a GI50 of 1.1 µM.

In the case of `Cc1ccc(-c2cn(CCCN3CCN(S(=O)(=O)c4ccc(C(F)(F)F)cc4)CC3)nn2)cc1`, the GI50 came out at 4 µM with BXPC-3 [2]; 7.3 µM with ASPC1 [3]; 5 µM in the series with Capan-2 [4]; 6.1 µM in the series with PANC-1 [5]; 5 µM in the series with HPAC [6].

Take `COc1cccc(-c2cn(CCCN3CCN(S(=O)(=O)c4ccc(NC(C)=O)cc4)CC3)nn2)c1`: the GI50 with MIA PaCa-2 [7] is around 50 µM.

As for `O=S(=O)(c1ccc(C(F)(F)F)cc1)N1CCN(CCCn2cc(-c3ccc(Br)cc3)nn2)CC1`, the GI50 in the series on BXPC-3 [2] was found to be 8 µM; with ASPC1 [3], 8.3 µM; in the series with Capan-2 [4] it was 7.7 µM; in the series with PANC-1 [5], 6.8 µM; in the series on HPAC [6], 9.6 µM.

As to `COc1ccc(-c2cn(CCCN3CCN(S(=O)(=O)c4ccc(C(F)(F)F)cc4)CC3)nn2)cc1`, the GI50 worked out at 8.6 µM in the series on HT-29 [8]; 6.1 µM in the series with MCF7 [9]; 6.2 µM with A2780 [10]; 6.4 µM in the series with BE(2)-C [11]; 7.8 µM in the series on MIA PaCa-2 [12]; 12 µM in the series with BXPC-3 [14]. The 50% growth inhibitory concentration (GI50) in the series on ASPC1 [15] turned out to be 14 µM; in the series with Capan-2 [16], 8.4 µM; with PANC-1 [17] it was 5.2 µM; with HPAC [18], 16 µM. Further, in series [13], the GI50 at 72 h stood at 4.9 µM.

`O=S(=O)(c1ccccc1C(F)(F)F)N1CCN(CCCn2cc(-c3ccc(Br)cc3)nn2)CC1`: the GI50 in the series on HT-29 [8] is 10 µM; with MCF7 [9], 9.2 µM; in the series on A2780 [10] it was 14 µM; with BE(2)-C [11], 38 µM; in the series with MIA PaCa-2 [12], above 50 µM; in the series with BXPC-3 [14] it was above 50 µM. Further, the GI50 in the series on ASPC1 [15] is above 50 µM; with Capan-2 [16] it was 23 µM; in the series with PANC-1 [17], above 50 µM; in the series with HPAC [18], above 50 µM. This compound registered a GI50 at 72 h in [13] of 12 µM. In addition, the inhibition at 25 µM was 92% with HT-29 [19]; 87% with MCF7 [20]; 68% in the series on A2780 [21]; 58% in the series on BE(2)-C [22]; 70% in the series on MIA PaCa-2 [23]; below 10% in the series with BXPC-3 [24]. The inhibition at 25 µM with ASPC1 [25] is 51%; in the series on Capan-2 [26] it was 65%; in the series on PANC-1 [27], 53%; with HPAC [28] it was 42%. This compound yielded an inhibition at 72 h, 25 µM in [29] of 72%.

For the compound `COc1ccccc1-c1cn(CCCN2CCN(S(=O)(=O)c3ccc(C(F)(F)F)cc3)CC2)nn1`, the GI50 was 0.47 µM with HT-29 [8]; 0.36 µM with MCF7 [9]; 0.8 µM in the series with A2780 [10]; 0.59 µM in the series with BE(2)-C [11]; 0.64 µM in the series with MIA PaCa-2 [12]; 0.48 µM with BXPC-3 [14]. Moreover, the GI50 amounted to 0.61 µM in the series with ASPC1 [15], 0.56 µM in the series with Capan-2 [16], 0.68 µM with PANC-1 [17] and 0.43 µM in the series with HPAC [18]. In [13], this compound displayed a GI50 at 72 h of 1 µM.

As for `CCc1ccc(-c2cn(CCCN3CCN(S(=O)(=O)c4ccc(C(F)(F)F)cc4)CC3)nn2)cc1`, the GI50 is 3.7 µM in the series on BXPC-3 [2]; 8 µM in the series on ASPC1 [3]; 6.1 µM in the series with Capan-2 [4]; 6.1 µM with PANC-1 [5]; 5.8 µM in the series with HPAC [6].

Regarding `O=S(=O)(NCCCNCc1ccc(Cl)cc1)c1cc(C(F)(F)F)cc(C(F)(F)F)c1`, the GI50 in series [1] was determined as 1.6 µM.

For `O=S(=O)(c1ccc(C(F)(F)F)cc1)N1CCN(CCCn2cc(-c3ccc(C(F)(F)F)cc3)nn2)CC1`, the GI50 in the series on BXPC-3 [2] was determined as 14 µM; with ASPC1 [3], 18 µM; in the series on Capan-2 [4], 16 µM; in the series on PANC-1 [5] it was 16 µM; in the series with HPAC [6], 15 µM.
